Measurements as given in ChEMBL document CHEMBL3526089, “Selective mechanism-based inactivation of CYP3A4 by CYP3cide (PF-04981517) and its utility as an in vitro tool for delineating the relative roles of CYP3A4 versus CYP3A5 in the metabolism of drugs” (Drug Metab Dispos, 2012).

Columns and labels:
Type in all cases: ADME
Conditions in all cases: recombinant enzyme
Cytochrome P450 3A5 [1] = target: T1, Cytochrome P450 3A5 (Homo sapiens, UniProt P20815); assay: Drug level assessed as human recombinant CYP3A5 in presence of human P450 oxidoreductase and b5-mediated drug metabolism treated with 10 uM of PF-04981517 by HPLC-MS analysis in presence of NADPH
T1 sequence (P20815 whole entry): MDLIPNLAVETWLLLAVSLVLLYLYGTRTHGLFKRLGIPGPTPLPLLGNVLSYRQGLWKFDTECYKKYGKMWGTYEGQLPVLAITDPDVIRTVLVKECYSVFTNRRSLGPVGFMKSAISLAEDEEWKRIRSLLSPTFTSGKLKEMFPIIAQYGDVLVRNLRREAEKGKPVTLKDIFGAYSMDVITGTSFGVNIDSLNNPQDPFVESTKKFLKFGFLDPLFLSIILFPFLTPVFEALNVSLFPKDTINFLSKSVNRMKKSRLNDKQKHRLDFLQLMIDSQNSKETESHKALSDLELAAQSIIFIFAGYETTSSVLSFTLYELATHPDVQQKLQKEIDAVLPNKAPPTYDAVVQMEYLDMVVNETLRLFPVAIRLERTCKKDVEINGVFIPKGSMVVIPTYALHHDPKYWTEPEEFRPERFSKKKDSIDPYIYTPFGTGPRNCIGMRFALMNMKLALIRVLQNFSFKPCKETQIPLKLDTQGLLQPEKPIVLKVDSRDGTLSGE
Summary of the method: (§1)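 Recombinant CYP3A4 or CYP3A5 (50 pmol/ml final) added, without preincubation, to 10 µM CYP3cide with NADPH (final 1 mM) in 100 mM phosphate pH 7.4. Trapping incubations also held 200 µM KCN or 5 mM GSH (final). Incubated 1 h at 37°C, quenched with acetonitrile, dried, reconstituted. Metabolites analysed by LC/Orbitrap ESI-MS.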

Cytochrome P450 3A4 [2] = target: T2, Cytochrome P450 3A4 (Homo sapiens, UniProt P08684); assay: Drug level assessed as human recombinant CYP3A4 in presence of human P450 oxidoreductase and b5-mediated drug metabolism treated with 10 uM of PF-04981517 by HPLC-MS analysis in presence of NADPH; summary of the method: as §1
T2 sequence (P08684 whole entry): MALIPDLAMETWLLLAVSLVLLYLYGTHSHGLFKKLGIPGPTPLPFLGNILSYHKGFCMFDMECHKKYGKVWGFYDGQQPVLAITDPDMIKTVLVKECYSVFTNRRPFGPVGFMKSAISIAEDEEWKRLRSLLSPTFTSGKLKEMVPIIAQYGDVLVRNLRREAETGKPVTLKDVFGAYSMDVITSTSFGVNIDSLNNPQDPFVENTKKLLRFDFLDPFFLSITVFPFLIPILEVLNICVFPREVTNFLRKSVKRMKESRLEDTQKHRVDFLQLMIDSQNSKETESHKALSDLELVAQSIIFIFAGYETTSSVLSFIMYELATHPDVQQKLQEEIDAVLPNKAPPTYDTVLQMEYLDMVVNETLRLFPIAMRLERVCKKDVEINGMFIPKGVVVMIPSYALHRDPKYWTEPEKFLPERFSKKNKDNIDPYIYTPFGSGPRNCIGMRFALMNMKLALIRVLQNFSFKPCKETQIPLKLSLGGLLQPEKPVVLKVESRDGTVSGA

Cytochrome P450 3A4 [3] = target: T2, Cytochrome P450 3A4; assay: Drug level assessed as human recombinant CYP3A4 in presence of human P450 oxidoreductase and b5-mediated drug metabolism treated with 10 uM of PF-04981517 by HPLC-MS analysis in presence of KCN and NADPH; summary of the method: as §1
Cytochrome P450 3A5 [4] = target: T1, Cytochrome P450 3A5; assay: Drug level assessed as human recombinant CYP3A5 in presence of human P450 oxidoreductase and b5-mediated drug metabolism treated with 10 uM of PF-04981517 by HPLC-MS analysis in presence of KCN and NADPH; summary of the method: as §1
Cytochrome P450 3A5 [5] = target: T1, Cytochrome P450 3A5; assay: Drug metabolism assessed as human recombinant CYP3A5 in presence of human P450 oxidoreductase and b5-mediated compound formation at 10 uM by HPLC-MS analysis in presence of KCN; summary of the method: as §1

## Cc1ccc(-c2c(-c3nn(C)c4ncnc(N5CC[C@H]([N+]6=CCCCC6)C5)c34)cnn2C)cc1
Cytochrome P450 3A5 [1]
  Drug metabolism: metabolite_detected
Cytochrome P450 3A4 [2]
  Drug metabolism: metabolite_detected
Cytochrome P450 3A4 [3]
  Drug metabolism: metabolite_detected
Cytochrome P450 3A5 [4]
  Drug metabolism: metabolite_detected

## Cc1ccc(-c2c(-c3nn(C)c4ncnc(N5CC[C@H](N6CCCCC6)C5)c34)cnn2CO)cc1
Cytochrome P450 3A5 [1]
  Drug metabolism: metabolite_detected
Cytochrome P450 3A4 [2]
  Drug metabolism: metabolite_detected
Cytochrome P450 3A4 [3]
  Drug metabolism: metabolite_detected
Cytochrome P450 3A5 [4]
  Drug metabolism: metabolite_detected

## Cc1ccc(-c2c(-c3nn(C)c4ncnc(N5CC[C@H](N6CCCCC6=O)C5)c34)cnn2C)cc1
Cytochrome P450 3A5 [5]
  Drug metabolism: metabolite_detected

## Cc1ccc(-c2c(-c3nn(C)c4ncnc(N5CC[C@H](N)C5)c34)cnn2C)cc1
Cytochrome P450 3A5 [5]
  Drug metabolism: metabolite_detected
